High-throughput results from PubChem.
Myeloid diff MLP – promotes myeloid progenitor differentiation; ER-HoxA9 myeloid progenitors, lysozyme-GFP differentiation, flow cytometry; calls only at 10 µM; actives 1% (n = 360,000);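 active means normalized GFP-positive differentiation at or above the plate's own cutoff, the solvent-only control mean plus 3 SD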;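 further: cells exposed to compound for four days before flow analysis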
PP5 inh – PP5 (human) phosphatase inhibition; P53041; inhibition, % at 6.7 µM; AID 1987; actives 0.18% (n = 320,000); purified PP5c, OMFP substrate fluorescence;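 active means inhibition above the campaign's mean inhibition across all tested compounds plus 3 SD, cut at about 9.5% in these data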
Target sequence (P53041 whole entry, looked up): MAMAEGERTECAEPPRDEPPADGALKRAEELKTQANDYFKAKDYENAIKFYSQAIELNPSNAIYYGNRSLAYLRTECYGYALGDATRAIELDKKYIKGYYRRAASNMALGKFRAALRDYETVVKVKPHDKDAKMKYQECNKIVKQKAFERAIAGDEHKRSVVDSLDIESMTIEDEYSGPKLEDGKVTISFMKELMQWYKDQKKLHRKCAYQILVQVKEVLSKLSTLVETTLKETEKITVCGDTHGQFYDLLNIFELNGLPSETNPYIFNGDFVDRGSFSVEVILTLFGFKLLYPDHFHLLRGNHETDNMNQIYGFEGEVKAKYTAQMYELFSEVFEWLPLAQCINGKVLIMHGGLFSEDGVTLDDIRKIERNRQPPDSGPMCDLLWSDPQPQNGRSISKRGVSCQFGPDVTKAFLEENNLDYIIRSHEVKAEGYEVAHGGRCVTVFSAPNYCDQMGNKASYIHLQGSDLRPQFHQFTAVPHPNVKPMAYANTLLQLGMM
core dimer inh – blocks dimerization of HCV core protein | TR-FRET GST/Flag-core106 dimerization, 1536-well | inhibition, % at 5 µM | actives 0.33% (n = 300,000) | AID 1899;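 active means inhibition above the mean of all tested compounds plus 3 SD, set per screening campaign, cut at about 45% in these data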
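System: GST-tagged and Flag-tagged HCV core protein residues 1-106 / Input: core106 proteins, GST 13.5 nM and Flag 17 nM / Buffer or medium: KF-containing HEPES buffer, pH 7.45, DTT, CHAPS, BSA / Probe or stimulus: Eu-anti-GST and XL665-anti-Flag labelled anti-tag antibodies / Schedule: 4 h, 22.5 °C incubation / Technique: TR-FRET 671 and 617 nm emission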
Fh CTSL1 inh – blocks F. hepatica cathepsin L1 in PFM18AAP counter-screen; recombinant F. hepatica cathepsin L1, Z-Leu-Arg-MCA fluorescence; actives 0.49% (n = 300,000); inhibition, % at 5.96 µM;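 active means inhibition above the mean of all tested compounds plus 3 SD, set per screening campaign, cut at about 17% in these data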
NadD block – inhibitors of Staphylococcus aureus NadD; actives 0.78% (n = 360,000); purified NadD enzyme, colorimetric absorbance read-out; inhibition, % at 20 µM; AID 602399; in the data active means inhibition above about 26%
PP1 inh – blocks human PP1-alpha phosphatase, a PP5 counter-screen. P62136. purified PP1alpha, OMFP fluorescence. inhibition, % at 6.7 µM. actives 0.9% (n = 320,000). AID 2235;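 active means inhibition above the mean inhibition of all tested compounds plus 3 SD, computed separately for each screening campaign, cut at about 15% in these data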
A number is an active result; – = inactive; ? = inconclusive; · = not tested or not shown; + = active, no number. Rows were chosen to be rich in hits. Some 3.1% of all compounds tested hit in one or more screens of this group.

SMILES	Myeloid diff MLP	PP5 inh	core dimer inh	Fh CTSL1 inh	NadD block	PP1 inh
Cc1ccc(N)c(C(=O)CCCCC(=O)O)c1	+	–	–	–	–	–
CCOc1cc(/C=N/Nc2nc(-c3cccc(S(=O)(=O)N4CCCC4)c3)cs2)ccc1O	–	–	–	–	45	–
Cc1ccccc1CC(=O)N1CCN(S(=O)(=O)c2ccc(Cl)s2)CC1	–	·	·	·	–	·
CC(=O)N(CCC(c1ccccc1)c1ccco1)Cc1cccs1 (centres undefined)	–	–	–	21.9	–	–
O=C(NCc1ccco1)/C(=C\c1ccco1)NC(=O)c1ccccc1Cl	–	–	–	–	–	–
Cc1ccc(Nc2nc(Cl)nc3ncn(C)c23)c(C)c1	–	·	·	·	–	·
CC(C)(C)n1nc2c(c1NC(=O)COc1ccc(Cl)cc1)CSC2	–	–	–	–	46.5	–
NC[C@@H]1O[C@H](C23CC4CC(CC(C4)C2)C3)Cc2c1ccc(O)c2O	+	–	–	–	–	–
Cc1nc(N)nc(N)c1Oc1ccc(Cl)cc1	+	·	·	·	–	·
COc1ccccc1CCC(=O)Nc1ccc2c(c1)c(=O)n(C)n2Cc1cccc(C(F)(F)F)c1	–	·	·	·	–	·
O=C(/C=C/c1cccc2ccccc12)c1ccncc1	–	–	–	–	–	–
O=C(c1ccc(CSc2nc3ccncc3[nH]2)cc1)N1CCN(c2cccc(Cl)c2)CC1	+	–	–	–	–	–
O=C1Nc2ccc(Br)cc2/C1=C/C1CC=CCC1 (centres undefined)	–	–	–	28	–	–
COc1ccccc1-c1cccc2nccn12	–	·	·	·	–	·
COc1ccccc1/C=C(/CC(=O)NCc1ccc2c(c1)OCO2)c1nc2ccccc2s1	–	–	–	–	–	–
CCOC(=O)c1cc(-c2cccc(O)c2)oc1C	–	·	·	·	–	·
S=c1nc(SCc2ccccc2)[nH]c2ccccc12	–	–	65.1	–	–	–
O=C(CSc1ccc(Cl)cc1)Nn1cnnc1	+	–	–	–	–	–
Cc1nc(NCc2ccco2)c2c3c(sc2n1)CCC3	–	–	–	–	–	–
Cc1cc2nc3c(=O)n(CCc4ccccc4)c(=O)[nH]c3nc2cc1N	–	–	–	–	–	–
O=c1cc2oc3cc(O)c(O)cc3c(-c3ccccc3O)c-2cc1O	–	·	·	·	46	·
Cn1c(=O)c(NC2CCCCC2)c2c3c(cccc31)C(=O)c1ccccc1-2	+	·	·	·	–	·
CCOc1nc(N2CCOCC2)nc(N2CCOCC2)n1	+	–	–	–	–	–
CCC(C)c1ccccc1NC(=O)COC(=O)c1ccc2[nH]c3c(c2c1)CCCC3 (centres undefined)	+	–	–	–	–	–
Cc1nc(C)c(C(=O)Nc2nc3c(C)cccc3s2)o1	–	–	54	–	–	–
SMILES	Myeloid diff MLP	PP5 inh	core dimer inh	Fh CTSL1 inh	NadD block	PP1 inh
CC(C)C[C@H](NC(=O)OC(C)(C)C)C(=O)N[C@@H](CO)[C@H](O)[C@@H]1C[C@@H]1C(=O)N1CCCC1	–	–	–	45.1	–	–
O=C(C(=O)N1CCCCC1)c1c(-c2ccccc2)[nH]c2ccccc12	–	–	–	–	–	–
COc1ccc(-n2nc3c(c2NC(=O)CCl)CSC3)cc1	?	–	–	72.1	–	–
Cc1cc(NC(=O)COC(=O)COc2ccc(C(=O)c3ccccc3)cc2)no1	–	–	–	–	–	–
CCCc1ccc(OCc2ccc(C(=O)N/N=C/c3cccnc3)o2)cc1	+	·	·	·	–	·
CC(C)C[C@H]1CN([C@@H](Cc2ccc(O)cc2)CN2CCCC2CN2C(=S)NC[C@@H]2Cc2ccccc2)C(=S)N1CC1CCCCC1 (some centres undefined)	–	·	·	·	–	·
Cc1cc(C)c(S(=O)(=O)c2cccc(Br)c2C)c(=O)[nH]1	–	–	–	–	–	–
Cc1cccc(C)c1NC(=O)C(=O)NCCc1c[nH]c2ccccc12	–	–	–	–	–	–
COC(=O)c1c(-c2ccc(C(C)(C)C)cc2)csc1NC(=O)C1C2CCC(O2)C1C(=O)O (centres undefined)	–	–	–	–	–	–
Cc1cc(NC(=S)N(Cc2ccc(Br)cc2)Cc2ccc(C(=O)O)cc2)ccc1Cl	–	–	–	–	–	16
CCn1c(C)c(C)c2cc(C(=O)NCCCN3CCCCC3C)ccc21 (centres undefined)	–	–	–	–	–	–
CCN(Cc1cc2ccccc2[nH]c1=O)C(=O)C1CCCCC1	–	–	–	–	–	–
O=C(CN1C(=O)CS/C1=C\c1nc(-c2ccc(Cl)cc2)cs1)Nc1cccnc1Cl	–	–	–	–	–	–
COc1cc(/C=c2\sc3nc(=O)c(-c4ccccc4)nn3c2=O)ccc1OCCC(C)C	–	–	–	–	–	–
CCCN(CCC)c1ccc(/C=C/c2ccc3cc(OCC)ccc3n2)cc1	+	–	–	–	–	–
Cc1sc2ncnc(SCC(=O)NC(=O)NCc3ccco3)c2c1C	+	–	50	–	–	–
COc1ccccc1N1C(=O)c2ccccc2NC1c1ccncc1 (centres undefined)	–	–	–	–	–	–
C#CCOCCOCCOCCNc1nc(N2CCN(C(=O)CCCCCCCCCCNC(=O)Cn3cc(C[C@@H](C)O)nn3)CC2)nc(N2CCN(C(=O)CCCCCCCCCCNC(=O)[C@@H](CCSC)n3cc(CCO)nn3)CC2)n1	+	–	–	–	–	–
CC(C)CNC(=O)COC(=O)c1c2c(nc3ccccc13)/C(=C\c1cccs1)CC2	–	·	·	·	–	·
CCOC(=O)c1nn(-c2ccccc2C)c2nc(-c3ccc(C)cc3)c(C#N)c(=O)n12	·	–	–	–	–	–
CCN(CC)CCn1c(NS(=O)(=O)c2ccc(Cl)cc2)nc2ccccc21	–	–	–	–	–	–
Nc1cc(Cc2ccccc2)ccc1O	?	·	·	·	–	·
Cc1cc(N2CCCCCC2)nc2ccccc12	–	–	–	20	–	–
COc1ccc(-c2cc(C(=O)N/N=C(\C)c3cccnc3)c3cc(C)ccc3n2)cc1OC	?	–	–	–	–	–
NC(=O)C(c1ccccc1)c1ccc(C(=O)c2ccccc2)cc1 (centres undefined)	–	–	–	–	–	–
CCc1ccc(-c2csc3ncn(CC(=O)NCc4ccco4)c(=O)c23)cc1	–	–	–	–	–	–
COc1ccc(CCN2CN(S(=O)(=O)c3ccccc3)c3nc4ccccc4nc32)cc1	–	–	–	–	–	–
